Most compounds without a hit are left out; they make up all but 0.74% or so of the library.
G6PDH counter – L. mesenteroides G6PDH inhibitors, counter-screen for G6PDH-coupled screening assays, biochemical, Leuconostoc mesenteroides enzyme | inhibition, % at 5 µM | Purified L. mesenteroides G6PDH, diaphorase/resazurin coupled fluorescence, 45 min | AID 1020, 2008 | actives 0.12% (n = 200,000); in the data active = inhibition above about 50%
Arbovirus inh – antivirals against arbovirus infection, primary screen, cell-based, full library, 10K replicate subset; arbovirus infection cell-based antiviral screen; inhibition, % at 10 µM; actives 0.37% (n = 200,000); AID 1251, 2008; in the data active = inhibition above about 30%
HKDC1 inh – HKDC1 hexokinase inhibitors, primary screen, biochemical, fluorescence, uHTS; actives 0.16% (n = 340,000); inhibition, % at 20 µM; recombinant HKDC1, G6PDH/diaphorase resazurin coupled fluorescence;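 active = inhibition above about 35% when tested at 20 µM, limit read from the data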;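 also: plate controls were DMSO wells with enzyme for no effect and DMSO wells lacking enzyme for full effect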
Target sequence (Q2TB90 whole entry, looked up): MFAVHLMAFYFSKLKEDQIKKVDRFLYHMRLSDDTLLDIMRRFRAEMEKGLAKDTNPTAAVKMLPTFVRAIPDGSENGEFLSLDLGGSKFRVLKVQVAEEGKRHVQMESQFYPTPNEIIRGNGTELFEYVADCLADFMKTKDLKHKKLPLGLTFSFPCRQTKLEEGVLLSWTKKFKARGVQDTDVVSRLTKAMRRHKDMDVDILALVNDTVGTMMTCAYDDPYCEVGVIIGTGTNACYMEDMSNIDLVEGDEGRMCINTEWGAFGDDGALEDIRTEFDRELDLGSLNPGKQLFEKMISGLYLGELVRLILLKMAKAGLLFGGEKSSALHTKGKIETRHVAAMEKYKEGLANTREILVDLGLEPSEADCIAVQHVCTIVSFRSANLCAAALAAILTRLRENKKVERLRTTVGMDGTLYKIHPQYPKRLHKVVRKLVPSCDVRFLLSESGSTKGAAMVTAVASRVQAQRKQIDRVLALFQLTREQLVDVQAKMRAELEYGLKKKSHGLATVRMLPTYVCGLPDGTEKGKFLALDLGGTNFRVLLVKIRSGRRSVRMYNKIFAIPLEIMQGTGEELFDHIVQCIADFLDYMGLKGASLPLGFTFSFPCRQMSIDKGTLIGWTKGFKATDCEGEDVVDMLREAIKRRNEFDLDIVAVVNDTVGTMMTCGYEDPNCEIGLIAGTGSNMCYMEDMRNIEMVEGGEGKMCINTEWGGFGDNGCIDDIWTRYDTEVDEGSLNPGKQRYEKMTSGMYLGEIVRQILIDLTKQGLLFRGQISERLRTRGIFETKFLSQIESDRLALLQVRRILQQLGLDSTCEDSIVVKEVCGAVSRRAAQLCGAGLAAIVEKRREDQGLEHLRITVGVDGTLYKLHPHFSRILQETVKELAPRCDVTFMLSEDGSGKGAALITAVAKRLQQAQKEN
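System: Recombinant HKDC1 hexokinase | Amount: HKDC1 at 5 µg/mL | Reagent: Glucose with 1 mM ATP | Doses: Single 20 µM dose | Incubation: Reaction time 90 min, room temperature, protected from light | Signal: Coupled resazurin fluorescence, excitation 525 nm, emission 613 nm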
Diaphorase act – compounds boosting diaphorase resazurin reduction – biochemical, uHTS, resorufin fluorescence, counter-screen for diaphorase-coupled primary assays, primary screen; activation factor at 20 µM; actives 0.005% (n = 190,000); Diaphorase/resazurin coupled assay, 16 min; hits give high values; 1 = vehicle wells, 0 = NADH-free wells;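 active = diaphorase activity raised at least twofold by the compound at 20 µM; inactive = activation factor below 2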
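System – purified diaphorase enzyme from Clostridium kluyveri · Input – enzyme 0.07 U/mL final · Also added – final NADH 0.114 mM, resazurin 0.1 mM · Measured by – fluorescence of resorufin, 544 nm excitation, 590 nm emission · Timing – 16 min enzyme reaction, ambient temperature · Measure – resorufin increase flagging diaphorase activators or reducers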
Diaphorase inh – diaphorase inhibitors and chemical oxidizers, primary screen, counter-screen for diaphorase-coupled primary assays, biochemical, uHTS, resorufin fluorescence | AID 1217, 2008 | actives 0.69% (n = 190,000) | inhibition, % at 20 µM | diaphorase resazurin-to-resorufin fluorescence, NADH, 16 min; bacterial (C. kluyveri) enzyme, not human;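 active = primary screen inhibition at 20 µM above a set limit, cut at about 50% in these data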;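 also: plate controls were DMSO with full reaction for no effect and wells lacking NADH for full effect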
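Assay system – diaphorase enzyme from Clostridium kluyveri · Amount – diaphorase 0.14 U/mL (working solution) · Times – reaction incubation of 16 min at room temperature · Controls – No-NADH positive control and DMSO neutral control · Signal – resorufin fluorescence 544/590 nm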
Numbers without * were called inactive.

`COC(=O)c1c(SCc2ccc(C#N)cc2)nc(=O)[nH]c1C` gave G6PDH counter -8, Arbovirus inh 78*, HKDC1 inh -12, Diaphorase act 1.1 and Diaphorase inh -6.
For COc1ccccc1N(C(=O)CCl)c1cn(C(C)=O)c2ccccc12 the results were HKDC1 inh 8.
Screening COc1ccc(Br)cc1C1CC(=O)N2CN(Cc3ccccc3)CSC2=C1C#N (stereo not drawn) returned G6PDH counter 21, Arbovirus inh 1, HKDC1 inh 12, Diaphorase act 0.4 and Diaphorase inh 57*.
Cc1ccc(S(=O)(=O)N2CCC(C(=O)NCC(C)(C)N3CCOCC3)CC2)c(C)c1 was read as HKDC1 inh -1.
Screening COCCn1c(C)nnc1SCC(=O)NNC(=O)c1ccc(Br)cc1 returned HKDC1 inh 3.
Screening COc1ccc(N2C(=O)CS/C2=C\[N+](=O)[O-])cc1 returned G6PDH counter 4, Arbovirus inh 4, HKDC1 inh -4, Diaphorase act 0.9 and Diaphorase inh 8.
Screening Cc1cc(/C=C2/C(=N)N3C(=NC2=O)SN=C3S(C)(=O)=O)c(C)n1-c1ccccc1F returned G6PDH counter 6, Arbovirus inh 8, HKDC1 inh 28, Diaphorase act 0.9 and Diaphorase inh 13.
COc1ccc(S(=O)(=O)Nc2cccc3ccc(O)cc23)cc1 was read as HKDC1 inh -1.
`O=C(O)c1ccc2nc(-c3ccco3)c(-c3ccco3)nc2c1` gave G6PDH counter 43, Arbovirus inh 3, HKDC1 inh 12, Diaphorase act 0.2 and Diaphorase inh 84*.
For Cc1ccc(CCC(=O)Nc2ccc([N+](=O)[O-])cc2Cl)o1 the results were HKDC1 inh -3.
For O=c1cc2[nH]c3ccccc3c(=O)n2nc1-c1ccccc1 the results were G6PDH counter 7, Arbovirus inh -9, HKDC1 inh 21, Diaphorase act 0.3 and Diaphorase inh 66*.
`CCOc1ccc(C(=O)Nc2cccc(C(=O)O)c2)cc1Cl` gave G6PDH counter -1, Arbovirus inh 8, HKDC1 inh 8, Diaphorase act 1 and Diaphorase inh 1.
Screening O=S(=O)(O)c1cc(O)c2cc(Nc3ccccc3)ccc2c1 returned HKDC1 inh 22.
CCOc1ccc(-c2csc(/C(C#N)=C\c3ccc(O)c([N+](=O)[O-])c3)n2)cc1 was read as G6PDH counter 12, Arbovirus inh -2, HKDC1 inh -8, Diaphorase act 0.1 and Diaphorase inh 87*.
`COc1ccc(C)cc1NC(=O)NCc1ccc(F)cc1` gave G6PDH counter 12, Arbovirus inh -3, HKDC1 inh -5, Diaphorase act 1.1 and Diaphorase inh -12.
CN(C)c1nc(N)c2ncc(=S)[nH]c2n1 was read as G6PDH counter 15, Arbovirus inh 2, HKDC1 inh 10, Diaphorase act 0.5 and Diaphorase inh 52*.
Screening CC12CCCC(CC(=O)O)(C1)NC(=O)C2 (stereo not drawn) returned HKDC1 inh -5.
For CC1=C(CC(=O)c2ccccc2)C(=O)c2ccccc2C1=O the results were G6PDH counter 56*, Arbovirus inh -29, HKDC1 inh 8, Diaphorase act 0.8 and Diaphorase inh 19.
For O=c1cc(O)c2sc(Nc3ccc(F)cc3)nc2[nH]1 the results were G6PDH counter 13, Arbovirus inh -3, HKDC1 inh 21, Diaphorase act 0.2 and Diaphorase inh 78*.
CCOC(=O)c1c(NC(=O)CC2SC(N)=NC2=O)sc(C)c1C (stereo not drawn) was read as G6PDH counter 3, Arbovirus inh 4, HKDC1 inh 2, Diaphorase act 0.9 and Diaphorase inh 12.
`COC(=O)CCC(=O)OC1(C)C(=O)C2=CN(CCc3ccccn3)C(c3ccc(OC)cc3)=CC2=C(Br)C1=O` (stereo not drawn) gave HKDC1 inh 33.
For COc1cc(/C=N/NC(=O)CSc2cc(C)c(Br)cc2C)ccc1O the results were G6PDH counter 6, Arbovirus inh -15, HKDC1 inh 2, Diaphorase act 0.8 and Diaphorase inh 18.
For O=C(c1ccc2nc(-c3ccco3)c(-c3ccco3)nc2c1)N1CCN(c2ccccc2)CC1 the results were G6PDH counter -28, Arbovirus inh 2, HKDC1 inh 3, Diaphorase act 0.4 and Diaphorase inh 56*.
`CSc1ccc(Cl)c(C(=O)OCC(=O)N2CCN(c3ccccc3)CC2)c1` gave HKDC1 inh -2.
For O=C(Nc1ccccc1NC(=O)NC1CCCCC1)NC1CCCCC1 the results were G6PDH counter -2, Arbovirus inh -42, HKDC1 inh 3, Diaphorase act 1 and Diaphorase inh 2.
O=C(/C=C/c1cccs1)Nc1nc(-c2ccccc2)cs1 was read as G6PDH counter -70, Arbovirus inh 25, HKDC1 inh -3, Diaphorase act 0.8 and Diaphorase inh 17.
O=C1C(Cl)=C(NCCN2CCCCC2)C(=O)c2ccccc21 was read as G6PDH counter 51*, Arbovirus inh -35, HKDC1 inh 2, Diaphorase act 0.9 and Diaphorase inh 9.
`COc1c(Cl)cc(C(=O)Nc2ccccc2C(=O)O)cc1Cl` gave G6PDH counter 5, Arbovirus inh 62*, HKDC1 inh -8, Diaphorase act 1.1 and Diaphorase inh -7.
`COc1cc(/C=C2/C(C)=C(C#N)c3nc(N)c(C#N)c(C)c32)ccc1OCC(=O)O` gave G6PDH counter 27, Arbovirus inh -1, HKDC1 inh 4, Diaphorase act 0.5 and Diaphorase inh 47.
For CCn1c(CSc2ncccn2)nnc1SCC(=O)N1CCCCC1 the results were G6PDH counter 26, Arbovirus inh -2, HKDC1 inh -4, Diaphorase act 1 and Diaphorase inh 2.
For CN(CC(=O)Nc1ccc(F)cc1)C(=O)C1CCCC1 the results were HKDC1 inh -7.
Screening CC(C)Cc1nn2c(N)c(/C=C3\C=Nc4ccccc43)c(=O)nc2s1 returned G6PDH counter 4, Arbovirus inh 37*, HKDC1 inh -4, Diaphorase act 0.9 and Diaphorase inh 7.
CCC(C)C1=CC(=Nc2c(C)n(C)n(-c3ccccc3)c2=O)C=C(C(C)CC)C1=O (stereo not drawn) was read as G6PDH counter -4, Arbovirus inh -7, HKDC1 inh -6, Diaphorase act 0.3 and Diaphorase inh 68*.
COC(=O)c1ccc(C(=O)N=c2sccn2C)cc1 was read as HKDC1 inh -3.
CC(C)Oc1ccc(C(=O)Nc2cc(S(=O)(=O)N3CCOCC3)ccc2N2CCOCC2)cc1 was read as HKDC1 inh -2.
For CCOC(=O)c1c(C)[nH]c(C)c1C(=O)COC(=O)c1cccnc1OCC the results were HKDC1 inh 9.

Assay outcomes: PubChem BioAssay, several laboratories
